Assay outcomes deposited in PubChem by Broad Institute.
This excerpt belongs to a sample that is enriched for hits.
T cruzi growth-1: T. cruzi intracellular proliferation inhibitors, primary screen, cell-based, beta-gal Tulahuen parasites, NIH3T3 host, luminescence. T. cruzi beta-gal in NIH3T3, GalScreen luminescence, 90 h. inhibition, % at 8.34 µM. actives 5.9% (n = 77,000). AID 624255, 2012;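 active = mean inhibition above about 93%, with at least 55% of replicates each passing it, limit read from the data, passing the limit was not always enough; inconclusive = only one of those two conditions holds; inactive = neither condition holds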
IDH1 R132H inh: inhibitors of IDH1 R132H reductase, primary screen, biochemical, plate reader, single point; Isocitrate dehydrogenase [NADP] cytoplasmic (Homo sapiens), O75874; diaphorase/resazurin fluorescence, 60 min; actives 0.18% (n = 70,000); inhibition, % at 10 µM; in the data active = inhibition above about 34%; inconclusive = no clear call, values can overlap the other calls; inactive = below about 11%
KDM4C inh: inhibitors of GASC-1 (KDM4C) histone demethylase, primary screen, biochemical, single concentration HTS. Lysine-specific demethylase 4C (Homo sapiens), Q9H3R0. inhibition, % at 12.5 µM. GST-KDM4C 2-372, H3K9me3 peptide, LANCE TR-FRET. actives 0.15% (n = 96,000);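 active = mean replicate inhibition above about 25%, with at least 55% of replicates also reaching it, limit read from the data, passing the limit was not always enough; inconclusive = only one of those two conditions met; inactive = neither condition met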
Target sequence (Q9H3R0 2-372 limits assumed): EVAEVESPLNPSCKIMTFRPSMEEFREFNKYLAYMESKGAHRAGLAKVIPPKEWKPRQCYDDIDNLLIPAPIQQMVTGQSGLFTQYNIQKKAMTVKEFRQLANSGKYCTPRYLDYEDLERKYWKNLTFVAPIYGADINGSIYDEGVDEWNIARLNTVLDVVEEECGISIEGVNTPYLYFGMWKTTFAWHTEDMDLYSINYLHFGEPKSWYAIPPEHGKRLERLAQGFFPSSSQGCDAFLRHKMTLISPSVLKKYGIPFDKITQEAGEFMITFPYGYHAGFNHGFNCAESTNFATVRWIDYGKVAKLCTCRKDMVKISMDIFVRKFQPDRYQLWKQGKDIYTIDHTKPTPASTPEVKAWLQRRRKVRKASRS
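System: N-terminal GST-fused human GASC-1 (KDM4C) fragment, residues 2-372 / Amount: 10 nM GST-KDM4C in enzyme reaction / Also added: H3K9me3 peptide with Fe(II)/2OG / Times: 30 min demethylation and 1 h detection at room temperature / Signal: LANCE TR-FRET / Read-out basis: Fall in 671/618 emission ratio as inhibition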
T cruzi growth-2: T. cruzi intracellular proliferation inhibitors, confirmation, cell-based, NIH3T3 host, beta-gal parasite, luminescence, cherry-pick. actives 72% (n = 5,600). inhibition, % at 8.35 µM. shares compounds with T cruzi growth-1. T. cruzi beta-gal in NIH3T3, GalScreen luminescence, 90 h;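 active = mean replicate inhibition above about 95% and at least 55% of replicates individually reaching it, limit read from the data; inconclusive = only one of the two criteria is met; inactive = neither criterion is met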
T cruzi growth-3: inhibitors of intracellular T. cruzi replication, confirmation, NIH3T3 host cells, beta-gal parasites, cherry-pick, set 2 | shares compounds with T cruzi growth-1 | T. cruzi beta-gal in NIH3T3, GalScreen luminescence, 90 h | inhibition, % at 2.09 µM | actives 21% (n = 5,600);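 active = mean inhibition above about 95%, with at least 55% of replicates also reaching it, limit read from the data; inconclusive = meets just one of the two conditions; inactive = meets neither condition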
3T3 cytotox: cytotoxicity in mouse NIH/3T3 fibroblasts, confirmation, cytotoxicity control for T. cruzi proliferation inhibitor project, cell-based, cherry-pick, single point. shares compounds with T cruzi growth-1. NIH/3T3 viability, CellTiter-Glo ATP luminescence, 90 h. cytotoxicity (signal decrease), % at 8.35 µM. actives 14% (n = 5,600). AID 651742, 2012;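 active = mean signal decrease across replicates above about 35% based on untreated-well scatter, with enough replicates individually passing, limit read from the data; inconclusive = no rule stated though some were filed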
NIH3T3 tox 2: NIH/3T3 fibroblast cytotoxicity, confirmation, cytotoxicity control, cell-based, cherry-pick, single point, set 2 | shares compounds with T cruzi growth-1 | NIH/3T3 viability, CellTiter-Glo ATP luminescence, 90 h | inhibition, % at 24.9 µM | actives 56% (n = 5,600) | AID 651744, 2012;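 active = mean loss of cell viability signal at or above a set limit, and enough replicates individually reaching it; inconclusive = meets only the mean limit or only the replicate share; inactive = meets neither condition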
Of the large screens only hits and unclear results are named; the others gave an inactive call (follow-up assays come after a bar, where shown).

COc1ccc(NC(=O)Nc2ccc3c(c2)C(=O)N([C@H](C)CO)C[C@H](C)[C@H](CN(C)S(=O)(=O)c2cccs2)OCCCC[C@@H](C)O3)cc1	none
O=C(C[C@@H]1CC[C@@H]2[C@H](COC[C@H](O)CN2C(=O)c2ccncc2)O1)NC1CCC1	T cruzi growth-1 108 (no result: IDH1 R132H inh) | T cruzi growth-2 inactive | T cruzi growth-3 inactive | 3T3 cytotox inactive | NIH3T3 tox 2 inactive
COC(=O)c1cc(NC2c3ccccc3C(=O)N2c2ccccn2)cc(C(=O)OC)c1 (configuration not stated)	none (no result: T cruzi growth-1, KDM4C inh)
C[C@@H]1CCCCO[C@@H](CN(C)S(=O)(=O)c2ccccc2)[C@H](C)CN([C@@H](C)CO)C(=O)c2cc(NC(=O)Nc3ccc(C(F)(F)F)cc3)ccc2O1	T cruzi growth-1 109 (no result: IDH1 R132H inh) | T cruzi growth-2 104 | T cruzi growth-3 115 | 3T3 cytotox inactive | NIH3T3 tox 2 inactive
CCC(=O)N1CC[C@H]2[C@@H]1c1cc(-c3ccccc3F)ccc1N(C)[C@H]2CO	none (no result: IDH1 R132H inh)
Cc1ccccc1S(=O)(=O)N1CC[C@@H]2[C@H]1c1cc(Br)ccc1N(C)[C@H]2CO	none (no result: IDH1 R132H inh)
C[C@H](O)C#Cc1ccc([C@H]2[C@@H](CO)N3CCCCN(CC4CC4)C[C@H]23)cc1	none (no result: IDH1 R132H inh)
C[C@@H]1CN([C@H](C)CO)C(=O)c2cccc(NC(=O)Nc3ccc(C(F)(F)F)cc3)c2O[C@H]1CN(C)Cc1ccc2c(c1)OCO2	none
C[C@H](CO)N1C[C@H](C)[C@H](CN(C)Cc2ccccc2)Oc2cc(C3=CCCCC3)ccc2S1(=O)=O	T cruzi growth-1 inconclusive | T cruzi growth-2 100 | T cruzi growth-3 inactive | 3T3 cytotox inactive | NIH3T3 tox 2 103
O=C(c1cccc(F)c1)N1CC[C@H]2[C@H](CO)Nc3ccc(-c4ccccc4F)cc3[C@H]21	none (no result: IDH1 R132H inh)
COc1ccc(-c2ccc([C@H]3[C@H](CO)N4CCCCN(C(=O)c5ccc(F)cc5)C[C@@H]34)cc2)cc1	none (no result: IDH1 R132H inh)
NC(=O)CN(Cc1ccc(F)cc1)S(=O)(=O)c1ccc(Cl)cc1	none (no result: T cruzi growth-1, KDM4C inh)
COc1cccc(S(=O)(=O)N[C@H]2CC[C@@H](CCNC(=O)Cc3ccncc3)O[C@H]2CO)c1	T cruzi growth-1 106 | T cruzi growth-2 inactive | T cruzi growth-3 inactive | 3T3 cytotox inactive | NIH3T3 tox 2 inactive
COc1ccc(S(=O)(=O)N(C)C[C@@H]2OCCCC[C@H](C)Oc3ccc(NC(=O)Nc4ccc5c(c4)OCO5)cc3C(=O)N([C@H](C)CO)C[C@H]2C)cc1	none
O=C(CC1(O)C(=O)N(Cc2cccc3ccccc23)c2ccccc21)c1ccccn1 (configuration not stated)	none (no result: T cruzi growth-1, KDM4C inh)
C[C@H](CO)N1C[C@H](C)[C@@H](CN(C)C(=O)c2cccc(F)c2)Oc2cc(C#CC3CCCC3)ccc2S1(=O)=O	T cruzi growth-1 122 | T cruzi growth-2 102 | T cruzi growth-3 113 | 3T3 cytotox inactive | NIH3T3 tox 2 105
O=C(Nc1cc(Cl)cc(Cl)c1)N[C@@H]1CC[C@H](CCNS(=O)(=O)c2cccc(F)c2)O[C@@H]1CO	none
O=C(c1ccc(F)cc1)N1CCCCN2[C@@H](CO)[C@@H](c3ccc(/C=C/c4ccccc4)cc3)[C@@H]2C1	T cruzi growth-1 112 (no result: IDH1 R132H inh) | T cruzi growth-2 98 | T cruzi growth-3 inactive | 3T3 cytotox 88 | NIH3T3 tox 2 104
CCCC#Cc1ccc([C@H]2[C@H](CO)N3CCCCN(S(=O)(=O)c4ccccc4C)C[C@@H]23)cc1	T cruzi growth-1 96 (no result: IDH1 R132H inh) | T cruzi growth-2 inactive | T cruzi growth-3 99 | 3T3 cytotox inconclusive | NIH3T3 tox 2 103
O=C(c1ccccc1)N1CC[C@@H]2[C@H]1c1cc(-c3ccccc3F)ccc1N[C@@H]2CO	T cruzi growth-1 109.9 (no result: IDH1 R132H inh) | T cruzi growth-2 99.8 | T cruzi growth-3 inactive | 3T3 cytotox inactive | NIH3T3 tox 2 30.4
